Reference: ChEMBL document CHEMBL5724801, “EUbOPEN Chemogenomics Library - Multiplex” (2024)
Values joined by “and” are separate entries in the source; they are usually repeats but may differ in a detail not shown here. Equal entries are not always repeated.

System: Fibroblast
Assay: Multiplex assay against human fibroblast
Assay type: toxicity, cell-based
Summary of the method: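 On a CQ1 microscope at 37°C and 5% CO2, live cells were imaged after compound addition. They had been stained at seeding with Hoechst33342, BioTracker Green Microtubule Cytoskeleton Dye, MitoTracker Red and Annexin V Alexa Fluor 680. CellPathfinder machine-learning gating assigned cells to Hoechst high-intensity objects or normal cells, normal cells to healthy, pyknosed or fragmented nuclei, and pyknosed cells to mitotic or apoptotic. Tubulin, mitochondrial-mass and membrane-permeability phenotypes are per cents of healthy-nucleus cells.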

[1] = 12 h, 1 µM, compound concentration 1 uM
[2] = 12 h, 10 µM, compound concentration 10 uM
[3] = 24 h, 1 µM, compound concentration 1 uM
[4] = 24 h, 10 µM, compound concentration 10 uM
[5] = 48 h, 1 µM, compound concentration 1 uM
[6] = 48 h, 10 µM, compound concentration 10 uM

Cc1sc2c(c1C)C(c1ccc(Cl)cc1)=N[C@H](CC(=O)OC(C)(C)C)c1nnc(C)n1-2
Population Apoptotic (%) [1]: 43% and 33% | Population Fragmented Nuclei (%) [1]: 15% and 26% | Population Healthy Nuclei (%) [1]: 62% and 51% | Population Hoechst High Intensity Objects (%) [1]: 2% and 5% | Population Membrane Permeable-Phenotype (%) [1]: 0% and 15% | Population Mitochondria Different-Phenotype (%) [1]: 5% and 10% | Population Mitotic Cells (%) [1]: 56% and 66% | Population Normal (%) [1]: 97% and 94% | Population Pyknosed Nuclei (%) [1]: 22% | Population Tubulin-Different-Phenotype (%) [1]: 30% and 46% | Total Cell Count [1]: 180 and 159 | Population Apoptotic (%) [2]: 43% and 51% | Population Fragmented Nuclei (%) [2]: 19% and 30% | Population Healthy Nuclei (%) [2]: 55% and 39% | Population Hoechst High Intensity Objects (%) [2]: 7% and 5% | Population Membrane Permeable-Phenotype (%) [2]: 0% and 4% | Population Mitochondria Different-Phenotype (%) [2]: 15% and 20% | Population Mitotic Cells (%) [2]: 56% and 48% | Population Normal (%) [2]: 92% and 94% | Population Pyknosed Nuclei (%) [2]: 25% and 29% | Population Tubulin-Different-Phenotype (%) [2]: 90% and 95% | Total Cell Count [2]: 128 and 169 | Population Apoptotic (%) [3]: 82% and 46% | Population Fragmented Nuclei (%) [3]: 17% and 29% | Population Healthy Nuclei (%) [3]: 60% and 50% | Population Hoechst High Intensity Objects (%) [3]: 2% and 6% | Population Membrane Permeable-Phenotype (%) [3]: 0% and 11% | Population Mitochondria Different-Phenotype (%) [3]: 2% and 5% | Population Normal (%) [3]: 97% and 93% | Population Pyknosed Nuclei (%) [3]: 21% and 20% | Population Tubulin-Different-Phenotype (%) [3]: 29% and 51% | Total Cell Count [3]: 186 and 149 | Population Apoptotic (%) [4]: 75% and 51% | Population Fragmented Nuclei (%) [4]: 16% and 26% | Population Healthy Nuclei (%) [4]: 69% and 45% | Population Hoechst High Intensity Objects (%) [4]: 8% and 4% | Population Membrane Permeable-Phenotype (%) [4]: 2% and 4% | Population Mitochondria Different-Phenotype (%) [4]: 19% and 26% | Population Mitotic Cells (%) [4]: 25% and 48% | Population Normal (%) [4]: 91% and 95% | Population Pyknosed Nuclei (%) [4]: 14% and 27% | Population Tubulin-Different-Phenotype (%) [4]: 76% and 87% | Total Cell Count [4]: 123 and 165 | Population Apoptotic (%) [5]: 63% and 53% | Population Fragmented Nuclei (%) [5]: 19% and 29% | Population Healthy Nuclei (%) [5]: 66% and 49% | Population Hoechst High Intensity Objects (%) [5]: 5% | Population Membrane Permeable-Phenotype (%) [5]: 0% and 12% | Population Mitochondria Different-Phenotype (%) [5]: 2% and 10% | Population Mitotic Cells (%) [5]: 36% and 46% | Population Normal (%) [5]: 94% and 95% | Population Pyknosed Nuclei (%) [5]: 13% and 21% | Population Tubulin-Different-Phenotype (%) [5]: 28% and 69% | Total Cell Count [5]: 170 and 140 | Population Apoptotic (%) [6]: 50% and 63% | Population Fragmented Nuclei (%) [6]: 21% and 35% | Population Healthy Nuclei (%) [6]: 66% and 51% | Population Hoechst High Intensity Objects (%) [6]: 1% | Population Membrane Permeable-Phenotype (%) [6]: 1% and 4% | Population Mitochondria Different-Phenotype (%) [6]: 13% and 9% | Population Mitotic Cells (%) [6]: 50% and 36% | Population Normal (%) [6]: 98% | Population Pyknosed Nuclei (%) [6]: 12% and 13% | Population Tubulin-Different-Phenotype (%) [6]: 70% and 88% | Total Cell Count [6]: 134 and 170

CC[C@H]1OC(=O)[C@H](C)[C@@H](O[C@H]2C[C@@](C)(OC)[C@@H](O)[C@H](C)O2)[C@H](C)[C@@H](O[C@@H]2O[C@H](C)C[C@H](N(C)C)[C@H]2O)[C@@]2(C)CC(C)=C(O2)[C@H](C)[C@@H](O)[C@]1(C)O
Population Apoptotic (%) [1]: 37% and 46% | Population Fragmented Nuclei (%) [1]: 13% and 23% | Population Healthy Nuclei (%) [1]: 72% and 57% | Population Hoechst High Intensity Objects (%) [1]: 2% and 3% | Population Membrane Permeable-Phenotype (%) [1]: 0% and 9% | Population Mitochondria Different-Phenotype (%) [1]: 8% and 6% | Population Mitotic Cells (%) [1]: 62% and 53% | Population Normal (%) [1]: 97% and 96% | Population Pyknosed Nuclei (%) [1]: 13% and 18% | Population Tubulin-Different-Phenotype (%) [1]: 40% and 53% | Total Cell Count [1]: 176 and 170 | Population Apoptotic (%) [2]: 48% and 40% | Population Fragmented Nuclei (%) [2]: 24% and 41% | Population Healthy Nuclei (%) [2]: 63% and 33% | Population Hoechst High Intensity Objects (%) [2]: 3% and 4% | Population Membrane Permeable-Phenotype (%) [2]: 0% and 14% | Population Mitochondria Different-Phenotype (%) [2]: 25% and 11% | Population Mitotic Cells (%) [2]: 52% and 59% | Population Normal (%) [2]: 96% and 95% | Population Pyknosed Nuclei (%) [2]: 12% and 25% | Population Tubulin-Different-Phenotype (%) [2]: 86% and 73% | Total Cell Count [2]: 205 and 133 | Population Apoptotic (%) [3]: 52% and 46% | Population Fragmented Nuclei (%) [3]: 18% and 29% | Population Healthy Nuclei (%) [3]: 69% and 52% | Population Hoechst High Intensity Objects (%) [3]: 4% and 3% | Population Membrane Permeable-Phenotype (%) [3]: 0% and 7% | Population Mitochondria Different-Phenotype (%) [3]: 7% and 5% | Population Mitotic Cells (%) [3]: 47% and 53% | Population Normal (%) [3]: 95% and 96% | Population Pyknosed Nuclei (%) [3]: 12% and 17% | Population Tubulin-Different-Phenotype (%) [3]: 45% and 36% | Total Cell Count [3]: 173 and 176 | Population Apoptotic (%) [4]: 52% and 46% | Population Fragmented Nuclei (%) [4]: 22% and 40% | Population Healthy Nuclei (%) [4]: 69% and 39% | Population Hoechst High Intensity Objects (%) [4]: 2% and 1% | Population Membrane Permeable-Phenotype (%) [4]: 0% and 8% | Population Mitotic Cells (%) [4]: 47% and 53% | Population Normal (%) [4]: 97% and 98% | Population Pyknosed Nuclei (%) [4]: 8% and 20% | Population Tubulin-Different-Phenotype (%) [4]: 89% and 81% | Total Cell Count [4]: 199 and 127 | Population Apoptotic (%) [5]: 55% and 56% | Population Fragmented Nuclei (%) [5]: 17% and 32% | Population Healthy Nuclei (%) [5]: 71% and 54% | Population Hoechst High Intensity Objects (%) [5]: 3% and 2% | Population Membrane Permeable-Phenotype (%) [5]: 0% and 7% | Population Mitochondria Different-Phenotype (%) [5]: 9% and 5% | Population Mitotic Cells (%) [5]: 44% and 43% | Population Normal (%) [5]: 96% and 97% | Population Pyknosed Nuclei (%) [5]: 11% and 13% | Population Tubulin-Different-Phenotype (%) [5]: 57% and 56% | Total Cell Count [5]: 168 and 173 | Population Apoptotic (%) [6]: 84% and 58% | Population Fragmented Nuclei (%) [6]: 24% and 43% | Population Healthy Nuclei (%) [6]: 68% and 47% | Population Hoechst High Intensity Objects (%) [6]: 8% and 7% | Population Membrane Permeable-Phenotype (%) [6]: 0% and 6% | Population Mitotic Cells (%) [6]: 15% and 41% | Population Normal (%) [6]: 91% and 92% | Population Pyknosed Nuclei (%) [6]: 6% and 9% | Population Tubulin-Different-Phenotype (%) [6]: 91% and 78% | Total Cell Count [6]: 216 and 139
